# Laboratory results reported in PubChem BioAssay.
# The source made the active and inactive calls.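 Rule for the calls, unless noted: active = GFP response above 150% of the DMSO level; inconclusive = fewer than 70 events counted for a yeast strain; inactive = the rest.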
# Legend:
# [1] = RPL19A-GFP modulators, yeast TOR pathway, confirmation, cell-based, S. cerevisiae, flow cytometry, cherry picks, mother/daughter gates (AID 2270;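 active = GFP response below 50% of the DMSO control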); conditions: S. cerevisiae RPL19A-GFP strain, 3 h, at 10 µM, stronger effect = lower value, 100 = same GFP as DMSO wells
# [2] = LAP4-GFP expression modulators in yeast, confirmation, cell-based, cherry picks, flow cytometry, mother/daughter gates (AID 2271;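 active = GFP response above 150% of the DMSO control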;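 note: ratio of sample to DMSO plate mean so 100% equals DMSO level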); conditions: S. cerevisiae LAP4-GFP strain, 3 h, at 10 µM, stronger effect = higher value, 100 means same as DMSO control
# Procedure, shortened: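 System: GFP-fusion yeast strain; Incubation: compound exposure 3 h at 30 °C, end-over-end rotation; Measured by: GFP by flow cytometry; Read-out: median GFP fluorescence as percent of plate-mean DMSO wells; Medium: synthetic complete (SC) yeast growth medium; Compound: single test-compound dose, 10 µM final; Benchmarks: DMSO-only negative wells, rapamycin 400 ng/mL positive wells.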
# [3] = modulators of MEP2-GFP levels in yeast, confirmation, S. cerevisiae, flow cytometry GFP, cherry picks (AID 2272;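 active = GFP response above 150% of the DMSO control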;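 note: ratio of well signal to plate DMSO mean so 100% equals DMSO level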); conditions: S. cerevisiae MEP2-GFP strain, 3 h, at 10 µM, stronger effect = higher value
# [4] = AGP1-GFP expression modulators, hit retest, confirmation, cell-based, flow cytometry, S. cerevisiae, cherry picks (AID 2273);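 note: median GFP channel fluorescence over the whole cell population gate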; conditions: S. cerevisiae AGP1-GFP strain, 3 h, at 10 µM
# [5] = modulators of CIT2-GFP expression in yeast, confirmation, S. cerevisiae, GFP fusion, cherry picks, mother/daughter gates (AID 2274); conditions: S. cerevisiae CIT2-GFP strain, flow cytometry, 3 h, at 10 µM, stronger effect = higher value
# [6] = measured here: daughter cell gate
# [7] = measured here: mother cell gate
# [8] = measured here: daughter cell gate response
# [9] = measured here: mother cell gate response
SMILES,GFP response vs DMSO [1],"GFP response vs DMSO [1, 6] [%]","GFP response vs DMSO [1, 7] [%]",GFP response relative to DMSO [2],"GFP response relative to DMSO [2, 8] [%]","GFP response relative to DMSO [2, 9] [%]",GFP response vs DMSO [3],"GFP response, % of DMSO [4]","GFP response, % of DMSO [5]","GFP response, % of DMSO [5, 6] [%]","GFP response, % of DMSO [5, 7] [%]"
C/C(=N\NC(=O)c1ccc(Cl)cc1)c1cccc(NC(=O)C(C)C)c1,95.8% (inactive),95.1,95.8,99.2% (inactive),99.2,97.2,96.2% (inactive),97.2% (inactive),101% (inactive),101,101
CCc1nnc(NC(=O)c2ccc(S(=O)(=O)N(CCOC)CCOC)cc2)o1,95% (inactive),94.4,96.2,91.5% (inactive),96,90.8,96.2% (inactive),97.8% (inactive),99.7% (inactive),101,101
C=CCN1C(=O)C2(C(C#N)=C(N)Oc3n[nH]c(CCC)c32)c2ccccc21 (configuration not stated),100% (inactive),99.8,102,97.4% (inactive),100,98.3,100% (inactive),102% (inactive),100% (inactive),98.1,102
CCCc1[nH]nc2c1C(c1ccc(OC)c(Cn3nc(C)c(Br)c3C)c1)C(C#N)=C(N)O2 (configuration not stated),95% (inactive),94.2,96.2,97.7% (inactive),97.9,98.5,99.5% (inactive),99.3% (inactive),97.8% (inactive),98.3,95.6
O=C1C2C3C=CC(CO)(O3)C2C(=O)N1c1ccccc1-c1ccccc1 (configuration not stated),113% (inactive),117,110,135% (inactive),128,132,126% (inactive),109% (inactive),124% (inactive),132,113
COc1cccc(C(=O)/C=C/c2ccc(SC)cc2)c1,98.6% (inactive),98.1,98.5,103% (inactive),104,103,100% (inactive),101% (inactive),99.7% (inactive),99.1,99.7
Cc1ccc(NC(=O)c2nc(S(=O)(=O)Cc3ccccc3)ncc2Cl)cc1,92% (inactive),92.5,89.8,141% (inactive),134,140,95.7% (inactive),100% (inactive),90% (inactive),89.9,85.8
CCOc1ccc(N2C(=O)CC(Sc3nccc(C)n3)C2=O)cc1 (configuration not stated),97.3% (inactive),99.3,97.3,97.7% (inactive),97.5,97.4,103% (inactive),102% (inactive),100% (inactive),97.6,102
Cc1ccc(S(=O)(=O)c2ncccc2N)cc1,99.4% (inactive),99.4,99,101% (inactive),101,98.3,100% (inactive),102% (inactive),101% (inactive),101,99.7
CCOc1ccccc1NC(=O)c1nc(S(=O)(=O)Cc2cccc(C)c2)ncc1Cl,101% (inactive),100,101,101% (inactive),102,103,100% (inactive),101% (inactive),97.8% (inactive),96.5,98.7
COc1ccc(N2C(=O)CC(Sc3nccc(C)n3)C2=O)cc1 (configuration not stated),97.2% (inactive),98,96.5,98.8% (inactive),101,98.5,104% (inactive),107% (inactive),99.3% (inactive),96.4,100
CCOc1ccc(/C=C2\N=C(c3cccs3)OC2=O)cc1OC,95% (inactive),95.2,93.9,98.2% (inactive),97.5,99.4,101% (inactive),94.5% (inactive),97.3% (inactive),95.6,98.1
N=c1ccn(CC(=O)c2ccc(-c3ccccc3)cc2)cc1,99.7% (inactive),99.3,98.8,96.5% (inactive),93.6,99.5,104% (inactive),92.1% (inactive),96.4% (inactive),96.4,95.6
CCCc1cc(N2CCN(c3ccccn3)CC2)n2nc(C)c(-c3ccccc3)c2n1,104% (inactive),101,104,142% (inactive),147,140,160% (inactive),109% (inactive),153% (active),154,148
Cc1ccc(/C=c2\sc3nc(-c4cccs4)nn3c2=O)o1,98.6% (inactive),95.9,95.4,128% (inactive),117,131,163% (inactive),95.4% (inactive),104% (inactive),101,104
Cc1ccc(S(=O)(=O)/N=C(\Sc2ccccc2)c2ccccc2)cc1,99.5% (inactive),98.3,98.6,151% (active),134,148,106% (inactive),97.3% (inactive),92.1% (inactive),92.7,87.5
O=C(NC(c1ccccc1)C(Cl)Cl)c1ccccc1 (configuration not stated),94.7% (inactive),98.4,92.9,97.7% (inactive),104,93.4,128% (inactive),125% (inactive),107% (inactive),108,106
O=C(N/N=C/c1ccc(-c2ccc(Br)cc2)o1)c1ccc2c(c1)OCO2,102% (inactive),98.6,101,99.5% (inactive),95.9,98.4,103% (inactive),98.8% (inactive),102% (inactive),99.2,98.1
Cc1ccccc1N1C(=O)c2cccc3c(N(C)CCO)ccc(c23)C1=O,99.5% (inactive),99.8,100,100% (inactive),99.3,98.5,104% (inactive),103% (inactive),101% (inactive),102,100
O=c1/c(=C/c2cccc3ccccc23)sc2ncnn12,112% (inactive),113,107,185% (active),177,180,116% (inactive),91.2% (inactive),112% (inactive),122,100
Cc1[nH][nH]c(=O)c1C(c1ccc(-c2ccc(Cl)c(Cl)c2)o1)c1c(C)[nH][nH]c1=O,104% (inactive),104,101,173% (active),142,169,130% (inactive),115% (inactive),103% (inactive),105,102
CC(C)c1nc2ccccn2c1NC1CCCCC1,101% (inactive),98.4,98,97.9% (inactive),99.2,98.3,100% (inactive),102% (inactive),101% (inactive),103,101
Cc1cccn2c(=O)c(/C=C(\C#N)C(=O)NCc3ccccc3)c(N3CCC(C(N)=O)CC3)nc12,98.7% (inactive),99,97.5,101% (inactive),102,101,101% (inactive),104% (inactive),101% (inactive),103,103
Cc1cccn2c(N)c(-c3ccccc3)nc12,97.4% (inactive),97.3,97.1,95.3% (inactive),96.5,90.6,106% (inactive),102% (inactive),104% (inactive),102,96.8
O=C1CC(Sc2nnc(-c3ccccc3O)o2)C(=O)N1c1ccccc1 (configuration not stated),95.1% (inactive),98.3,93.1,104% (inactive),101,105,101% (inactive),104% (inactive),106% (inactive),103,106
CC(Oc1ccc(Br)cc1)C(=O)Nc1nc(-c2ccccn2)cs1 (configuration not stated),104% (inactive),95.9,105,241% (active),184,258,117% (inactive),92.9% (inactive),98.3% (inactive),97.2,93.8
Cc1cccn2c(=O)c(/C=C(\C#N)C(=O)NC3CCS(=O)(=O)C3)c(N3CC(C)OC(C)C3)nc12 (configuration not stated),97.8% (inactive),99.4,99.7,92.8% (inactive),96,92.9,100% (inactive),104% (inactive),99.7% (inactive),103,99.7
